# Assay results of several laboratories.
# Lines come from different studies, so protocols differ.
# Si: Sucrase-isomaltase, intestinal (Si, Rattus norvegicus, UniProt P23739)
# PIK3C3: Phosphatidylinositol 3-kinase catalytic subunit type 3 (PIK3C3, Homo sapiens, UniProt Q8NEB9)
# ESR1: Estrogen receptor (ESR1, Homo sapiens, UniProt P03372)
# NR3C1: Glucocorticoid receptor (NR3C1, Homo sapiens, UniProt P04150)
# PRKACB: cAMP-dependent protein kinase catalytic subunit beta (PRKACB, Homo sapiens, UniProt P22694)
# TYR: Tyrosinase (TYR, Homo sapiens, UniProt P14679)
SMILES,target,assay,system,conditions,inhibition [%]
O=C1OC[C@H]2OC(=O)c3cc(O)c(O)c(O)c3-c3c(O)c(O)c(O)c4c3C(=O)O[C@H]([C@H]3OC(=O)c5c-4c(O)c(O)c(O)c5[C@H]3O)[C@@H]2OC(=O)c2cc(O)c(O)c(O)c2-c2c1cc(O)c(O)c2O,Si,"enzyme activity, inhibitor",,50 µg/mL,28.4
CC(C)CCn1c(SCC(=O)Nc2ccccc2C(F)(F)F)nc2nccnc2c1=O,PIK3C3,"enzyme activity, inhibitor",,10 µM,< 20
CCN(Cc1ccccc1C(F)(F)F)C(=O)C1CCN(S(=O)(=O)c2ccc3[nH]ncc3c2)CC1,ESR1,"ligand displacement, radioligand",,10 µM,8
O=C(c1ccc(F)cc1)N(Cc1ccccc1)C1CCCCC1,NR3C1,cell-free assay,,10 µM,9
CNC(=O)c1cc(Oc2ccc(NC(=O)Nc3ccc(Cl)c(C(F)(F)F)c3)cc2)ccn1,"Abl2 (Mus musculus, UniProt Q4JIM5)","enzyme activity, inhibitor",,10 µM,61
COc1cc(-c2cc(-c3ccc(N4CCNCC4)cc3)cnc2C)cc(OC)c1OC,PRKACB,"enzyme activity, inhibitor",,0.1 µM,2
CCCNc1nc2ccccc2n1Cc1ccc(Cl)cc1,"Alpha-2C adrenergic receptor (ADRA2C, Homo sapiens, UniProt P18825)",ligand displacement,,10 µM,84.8
Cc1ccc(Nc2nccc(N(C)c3ccc4c(C)n(C)nc4c3)n2)cc1S(N)(=O)=O,"Mitogen-activated protein kinase 14 (MAPK14, Homo sapiens, UniProt Q16539)","enzyme activity, inhibitor",,10 µM,62
CNc1cc(Oc2cc(C(=O)Nc3cc(N4CCN(C)CC4)cc(C(F)(F)F)c3)ccc2C)ncn1,"Serine/threonine-protein kinase SMG1 (SMG1, Homo sapiens, UniProt Q96Q15)","target engagement in cells, inhibitor, chemoproteomics",Huh-7,1 µM,-15.7
O=C(c1ccc(Cl)cc1)N(Cc1ccccc1)C1CCCCC1,ESR1,cell-free assay,,10 µM,-2.9
O=C(CSc1nc2nccnc2c(=O)n1CCc1ccccc1)Nc1ccccc1,PIK3C3,"enzyme activity, inhibitor",,10 µM,< 20
Cc1ccc(C(C)C)cc1NC(=O)COC(=O)c1cc(O)cc(O)c1,TYR,"enzyme activity, inhibitor",,50 µg/mL,54.6
O=c1c(O[C@@H]2O[C@@H](CO)[C@H](O)[C@H]2O)c(-c2ccc(O)c(O)c2)oc2cc(O)cc(O)c12,Si,"enzyme activity, inhibitor",,25 µg/mL,28.6
O=C(Nc1ccc(S(=O)(=O)N2CCC(Cl)CC2)cc1)c1ccc([N+](=O)[O-])o1,NR3C1,"ligand displacement, radioligand",,10 µM,19
CCN(CC)c1ccc(C2=NNC(=O)CC2C)cc1[N+](=O)[O-] (stereo not drawn),"cGMP-inhibited 3',5'-cyclic phosphodiesterase 3A (PDE3A, Homo sapiens, UniProt Q14432)","enzyme activity, inhibitor",,0.1 µM,95
Cc1ccc(C(C)C)cc1NC(=O)COC(=O)/C=C/c1ccc(O)cc1,TYR,"enzyme activity, inhibitor",,50 µg/mL,55.8
O=c1c(O[C@@H]2O[C@H](CO)[C@@H](O)[C@H](O)[C@H]2O)c(-c2ccc(O)c(O)c2)oc2cc(O)cc(O)c12,Si,"enzyme activity, inhibitor",,200 µg/mL,61.4
Cn1cnc(Br)c1C1=CN(c2ncnc3[nH]cnc23)CCS1,PRKACB,"enzyme activity, inhibitor, radiometric",,2 µM,91.3
CN(C)C1CCN(CC#Cc2nn(C3CCCC3)c3nc(NCc4ccccc4)ncc23)C1 (stereo not drawn),"Inhibitor of nuclear factor kappa-B kinase subunit beta (IKBKB, Homo sapiens, UniProt O14920)","enzyme activity, inhibitor, FRET",,0.1 µM,-1
Cc1ccc(C(C)C)cc1NC(=O)COC(=O)c1ccc(O)cc1O,TYR,"enzyme activity, inhibitor",,50 µg/mL,66.7
COc1cc(NC(C)=O)c(Cl)cc1C(=O)Nc1nccs1,ESR1,cell-free assay,,10 µM,1.4
Ic1cccc2cnccc12,"NAD(+) hydrolase SARM1 (SARM1, Homo sapiens, UniProt Q6SZW1)","enzyme activity, inhibitor",,10 µM,100
Oc1cccc(Nc2nc(-c3ccc(F)cc3F)cs2)c1,ESR1,cell-free assay,,10 µM,11.2
Cc1ccc(C(C)C)cc1NC(=O)COC(=O)c1ccc(O)c(O)c1,TYR,"enzyme activity, inhibitor",,50 µg/mL,56.9
